From ChEMBL document CHEMBL3352316, “Optimization of physicochemical properties and safety profile of novel bacterial topoisomerase type II inhibitors (NBTIs) with activity against Pseudomonas aeruginosa” (Bioorg Med Chem, 2014)
Converted amounts (≈) assume the structure as drawn.

How the values were obtained:
[1] = Aqueous solubility of the compound; format: physicochemical; details: buffer
Pseudomonas aeruginosa [2] = experiment: Antimicrobial activity against Pseudomonas aeruginosa PAO1 after 18 to 20 hrs by broth microdilution; format: functional
Procedure, shortened: (§1)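 Broth microdilution followed CLSI guidelines in Mueller Hinton broth. Inocula were grown 18–20 h at 35 °C on blood agar. Compound in DMSO was tested in doubling dilutions from 64 to 0.06 µg/mL, at 2% DMSO final. Plates were incubated 18–20 h and read at OD 620 nm. MIC was taken as the concentration giving >90% growth inhibition.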

Escherichia coli [3] = experiment: Antimicrobial activity against Escherichia coli W3110 after 18 to 20 hrs by broth microdilution; format: functional; details: K-12 substr. W3110; procedure, shortened: as §1
Staphylococcus aureus = experiment: Antimicrobial activity against methicillin-susceptible Staphylococcus aureus after 18 to 20 hrs by broth microdilution; format: functional; procedure, shortened: as §1
[4] = Fraction unbound in human plasma by LC/MS-MS analysis; format: ADME, cell-free
Procedure, shortened: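 Equilibrium dialysis: 10 µM compound was spiked into human plasma against phosphate buffer and rotated at 37 °C for 16 h. Plasma and buffer concentrations were quantified by LC/MS–MS with a C18 column and ESI MRM detection.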

[5] = Inhibition of Escherichia coli topoisomerase IV ATPase activity
[6] = Partition co-efficient, log D of the compound at pH 7.4 by shake flask method; format: physicochemical; details: buffer
Procedure, shortened: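 Shake-flask method with 10 mM phosphate buffer pH 7.4 against n-octanol, shaken 1 h at 1200 rpm to equilibrium. Analysis was by LC/UV with MS confirmation.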

[7] = biological target: Voltage-gated inwardly rectifying potassium channel KCNH2 (Homo sapiens, UniProt Q12809); experiment: Inhibition of human ERG by cell-based patch clamp method
Sequence of Voltage-gated inwardly rectifying potassium channel KCNH2 (Q12809 whole entry): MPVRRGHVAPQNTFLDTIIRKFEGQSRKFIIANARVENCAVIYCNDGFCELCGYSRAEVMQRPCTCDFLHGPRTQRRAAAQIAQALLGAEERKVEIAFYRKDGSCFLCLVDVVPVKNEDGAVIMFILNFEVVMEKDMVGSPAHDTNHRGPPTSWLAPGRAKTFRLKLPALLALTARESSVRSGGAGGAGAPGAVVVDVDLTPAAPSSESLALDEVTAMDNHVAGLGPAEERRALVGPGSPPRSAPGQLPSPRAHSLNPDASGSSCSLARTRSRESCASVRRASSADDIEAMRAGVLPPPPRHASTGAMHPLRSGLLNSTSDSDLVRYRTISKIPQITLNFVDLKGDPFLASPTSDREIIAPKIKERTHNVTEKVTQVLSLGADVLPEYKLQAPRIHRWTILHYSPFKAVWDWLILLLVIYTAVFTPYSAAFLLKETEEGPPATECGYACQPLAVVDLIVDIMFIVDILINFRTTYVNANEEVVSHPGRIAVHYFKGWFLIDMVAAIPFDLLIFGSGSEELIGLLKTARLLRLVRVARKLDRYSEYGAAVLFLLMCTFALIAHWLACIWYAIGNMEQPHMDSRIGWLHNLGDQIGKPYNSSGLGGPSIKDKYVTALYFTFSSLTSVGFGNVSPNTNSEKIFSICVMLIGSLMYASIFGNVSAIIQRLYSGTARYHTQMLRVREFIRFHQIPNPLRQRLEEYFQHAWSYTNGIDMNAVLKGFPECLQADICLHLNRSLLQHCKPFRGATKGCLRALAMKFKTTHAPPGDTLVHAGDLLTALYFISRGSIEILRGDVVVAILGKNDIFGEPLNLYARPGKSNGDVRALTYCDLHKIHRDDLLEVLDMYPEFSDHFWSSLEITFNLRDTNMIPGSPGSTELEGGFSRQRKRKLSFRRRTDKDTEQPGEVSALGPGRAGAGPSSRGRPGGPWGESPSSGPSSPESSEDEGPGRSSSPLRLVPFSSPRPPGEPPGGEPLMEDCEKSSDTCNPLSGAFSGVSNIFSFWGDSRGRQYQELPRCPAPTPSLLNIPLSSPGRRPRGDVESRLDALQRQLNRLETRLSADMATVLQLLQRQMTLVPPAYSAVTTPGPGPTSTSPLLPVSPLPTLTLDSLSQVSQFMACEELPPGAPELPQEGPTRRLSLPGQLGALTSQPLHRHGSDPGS

Pseudomonas aeruginosa [8] = experiment: Antimicrobial activity against Pseudomonas aeruginosa clinical isolate after 18 to 20 hrs by broth microdilution; format: functional; procedure, shortened: as §1
Escherichia coli [9] = experiment: Antimicrobial activity against Escherichia coli after 18 to 20 hrs by broth microdilution; format: functional; procedure, shortened: as §1
Klebsiella pneumoniae = experiment: Antimicrobial activity against Klebsiella pneumoniae after 18 to 20 hrs by broth microdilution; format: functional; procedure, shortened: as §1
[10] = Clearance in rat at 10 mg/kg, iv; format: ADME, organism-based; parameters: dose 10 mg/kg, route intravenous; details: in vivo
Procedure, shortened: (§2)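 Male rats (Wistar Han) and Beagle dogs received 10 mg/kg as a 15 min iv infusion. Serial 200 µL whole-blood samples were taken from 0 to 24 h. Plasma levels were measured by LC–MS/MS against a standard curve after methanol protein precipitation. Parameters were estimated non-compartmentally.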

[11] = Volume of distribution in rat at 10 mg/kg, iv; format: ADME, organism-based; parameters: dose 10 mg/kg, route intravenous; details: in vivo; procedure, shortened: as §2
[12] = Half life in rat at 10 mg/kg, iv; format: ADME, organism-based; parameters: dose 10 mg/kg, route intravenous; details: in vivo; procedure, shortened: as §2
[13] = AUC in rat at 10 mg/kg, iv; format: ADME, organism-based; parameters: dose 10 mg/kg, route intravenous; details: plasma; procedure, shortened: as §2
[14] = Clearance in beagle dog at 10 mg/kg, iv; format: ADME, organism-based, Canis lupus familiaris; parameters: dose 10 mg/kg, route intravenous; details: in vivo; procedure, shortened: as §2
[15] = Volume of distribution in beagle dog at 10 mg/kg, iv; format: ADME, organism-based, Canis lupus familiaris; parameters: dose 10 mg/kg, route intravenous; details: in vivo; procedure, shortened: as §2
[16] = Half life in beagle dog at 10 mg/kg, iv; format: ADME, organism-based, Canis lupus familiaris; parameters: dose 10 mg/kg, route intravenous; details: in vivo; procedure, shortened: as §2
[17] = AUC in beagle dog at 10 mg/kg, iv; format: ADME, organism-based, Canis lupus familiaris; parameters: dose 10 mg/kg, route intravenous; details: plasma; procedure, shortened: as §2
[18] = biological target: Sodium-dependent noradrenaline transporter (Homo sapiens) (UniProt P23975); experiment: Inhibition of NET (unknown origin) at 30 uM
[19] = biological target: 5-hydroxytryptamine receptor 4 (Homo sapiens) (UniProt Q13639); experiment: Inhibition of 5-HT4 receptor (unknown origin) at 30 uM
Sequence of 5-hydroxytryptamine receptor 4 (Homo sapiens) (Q13639 whole entry): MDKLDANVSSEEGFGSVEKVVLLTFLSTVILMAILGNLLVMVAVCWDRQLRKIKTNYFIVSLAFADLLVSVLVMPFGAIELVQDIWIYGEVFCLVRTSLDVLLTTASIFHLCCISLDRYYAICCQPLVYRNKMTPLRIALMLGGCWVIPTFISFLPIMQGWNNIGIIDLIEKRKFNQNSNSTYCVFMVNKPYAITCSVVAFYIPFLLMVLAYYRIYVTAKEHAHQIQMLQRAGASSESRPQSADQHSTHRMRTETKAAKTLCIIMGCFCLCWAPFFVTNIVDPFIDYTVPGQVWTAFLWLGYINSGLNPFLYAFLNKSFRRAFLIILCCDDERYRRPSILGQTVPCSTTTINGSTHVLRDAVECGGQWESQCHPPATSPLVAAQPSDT

[20] = biological target: Sodium-dependent serotonin transporter (Homo sapiens) (UniProt P31645); experiment: Inhibition of SERT (unknown origin) at 30 uM
Sequence of Sodium-dependent serotonin transporter (Homo sapiens) (P31645 whole entry, looked up): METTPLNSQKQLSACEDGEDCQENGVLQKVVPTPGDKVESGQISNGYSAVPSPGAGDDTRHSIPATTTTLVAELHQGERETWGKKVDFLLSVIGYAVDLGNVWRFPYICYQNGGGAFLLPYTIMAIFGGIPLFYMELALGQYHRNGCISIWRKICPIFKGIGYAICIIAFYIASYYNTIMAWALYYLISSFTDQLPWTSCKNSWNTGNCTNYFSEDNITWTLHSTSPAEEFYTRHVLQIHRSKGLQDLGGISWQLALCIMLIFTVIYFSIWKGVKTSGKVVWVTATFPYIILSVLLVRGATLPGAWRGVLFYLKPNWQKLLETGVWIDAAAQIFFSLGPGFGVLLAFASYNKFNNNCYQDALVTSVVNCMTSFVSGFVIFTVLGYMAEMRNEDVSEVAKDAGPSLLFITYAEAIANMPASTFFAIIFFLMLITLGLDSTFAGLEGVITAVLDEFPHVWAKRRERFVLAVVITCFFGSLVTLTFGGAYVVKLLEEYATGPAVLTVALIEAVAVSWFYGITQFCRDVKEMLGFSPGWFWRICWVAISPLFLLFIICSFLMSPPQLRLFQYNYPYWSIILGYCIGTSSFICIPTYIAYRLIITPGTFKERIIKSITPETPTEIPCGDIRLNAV

[21] = biological target: T1, Potassium voltage-gated channel subfamily KQT member 1 (Homo sapiens, UniProt P51787); experiment: Inhibition of potassium channel IKs (unknown origin)
T1 sequence (P51787 whole entry): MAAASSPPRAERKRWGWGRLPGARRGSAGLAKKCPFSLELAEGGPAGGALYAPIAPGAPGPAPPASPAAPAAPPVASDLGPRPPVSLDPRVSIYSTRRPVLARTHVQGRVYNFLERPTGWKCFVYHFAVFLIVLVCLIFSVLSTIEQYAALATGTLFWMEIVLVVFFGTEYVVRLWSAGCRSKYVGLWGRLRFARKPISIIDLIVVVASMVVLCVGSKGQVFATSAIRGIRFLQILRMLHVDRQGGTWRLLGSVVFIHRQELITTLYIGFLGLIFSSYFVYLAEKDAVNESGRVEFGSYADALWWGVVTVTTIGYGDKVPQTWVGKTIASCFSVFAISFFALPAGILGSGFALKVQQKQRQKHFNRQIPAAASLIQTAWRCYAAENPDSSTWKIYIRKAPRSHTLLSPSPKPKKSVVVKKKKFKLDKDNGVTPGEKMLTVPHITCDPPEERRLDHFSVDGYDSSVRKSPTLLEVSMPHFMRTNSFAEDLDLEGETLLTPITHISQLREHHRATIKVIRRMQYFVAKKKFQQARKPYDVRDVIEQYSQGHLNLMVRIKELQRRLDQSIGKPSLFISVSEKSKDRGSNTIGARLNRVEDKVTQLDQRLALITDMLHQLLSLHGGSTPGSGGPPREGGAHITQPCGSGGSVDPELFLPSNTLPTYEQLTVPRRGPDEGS
Procedure, shortened: (§3)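 Automated IonWorks patch clamp was run on CHO or HEK cells expressing each channel. A channel-specific voltage pulse was applied before compound and again about 3 min after addition.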

[22] = biological target: Potassium voltage-gated channel subfamily A member 5 (Homo sapiens, UniProt P22460); experiment: Inhibition of potassium channel Kv1.5 (unknown origin); procedure, shortened: as §3
Sequence of Potassium voltage-gated channel subfamily A member 5 (P22460 whole entry): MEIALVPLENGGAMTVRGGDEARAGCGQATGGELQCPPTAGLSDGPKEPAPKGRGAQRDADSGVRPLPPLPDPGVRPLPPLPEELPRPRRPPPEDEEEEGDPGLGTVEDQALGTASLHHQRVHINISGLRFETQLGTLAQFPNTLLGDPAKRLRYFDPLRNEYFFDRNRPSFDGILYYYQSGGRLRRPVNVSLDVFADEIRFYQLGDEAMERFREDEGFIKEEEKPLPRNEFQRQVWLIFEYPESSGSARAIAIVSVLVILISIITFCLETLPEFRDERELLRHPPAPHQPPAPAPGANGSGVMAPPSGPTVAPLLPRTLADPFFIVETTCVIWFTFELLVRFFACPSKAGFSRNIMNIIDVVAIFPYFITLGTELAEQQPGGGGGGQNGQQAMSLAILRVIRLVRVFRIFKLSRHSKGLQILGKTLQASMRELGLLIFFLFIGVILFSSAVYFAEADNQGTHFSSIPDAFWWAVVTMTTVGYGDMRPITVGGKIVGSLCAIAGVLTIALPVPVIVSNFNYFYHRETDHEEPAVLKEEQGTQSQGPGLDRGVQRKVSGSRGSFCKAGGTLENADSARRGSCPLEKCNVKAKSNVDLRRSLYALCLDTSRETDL

[23] = biological target: Sodium channel protein type 5 subunit alpha (Homo sapiens, UniProt Q14524); experiment: Inhibition of […] channel Nav1.5 (unknown origin); procedure, shortened: as §3
[24] = biological target: Voltage-dependent L-type calcium channel subunit alpha-1C (Homo sapiens, UniProt Q13936); experiment: Inhibition of […] channel Cav1.2 (unknown origin); procedure, shortened: as §3
Sequence of Voltage-dependent L-type calcium channel subunit alpha-1C (Q13936 whole entry): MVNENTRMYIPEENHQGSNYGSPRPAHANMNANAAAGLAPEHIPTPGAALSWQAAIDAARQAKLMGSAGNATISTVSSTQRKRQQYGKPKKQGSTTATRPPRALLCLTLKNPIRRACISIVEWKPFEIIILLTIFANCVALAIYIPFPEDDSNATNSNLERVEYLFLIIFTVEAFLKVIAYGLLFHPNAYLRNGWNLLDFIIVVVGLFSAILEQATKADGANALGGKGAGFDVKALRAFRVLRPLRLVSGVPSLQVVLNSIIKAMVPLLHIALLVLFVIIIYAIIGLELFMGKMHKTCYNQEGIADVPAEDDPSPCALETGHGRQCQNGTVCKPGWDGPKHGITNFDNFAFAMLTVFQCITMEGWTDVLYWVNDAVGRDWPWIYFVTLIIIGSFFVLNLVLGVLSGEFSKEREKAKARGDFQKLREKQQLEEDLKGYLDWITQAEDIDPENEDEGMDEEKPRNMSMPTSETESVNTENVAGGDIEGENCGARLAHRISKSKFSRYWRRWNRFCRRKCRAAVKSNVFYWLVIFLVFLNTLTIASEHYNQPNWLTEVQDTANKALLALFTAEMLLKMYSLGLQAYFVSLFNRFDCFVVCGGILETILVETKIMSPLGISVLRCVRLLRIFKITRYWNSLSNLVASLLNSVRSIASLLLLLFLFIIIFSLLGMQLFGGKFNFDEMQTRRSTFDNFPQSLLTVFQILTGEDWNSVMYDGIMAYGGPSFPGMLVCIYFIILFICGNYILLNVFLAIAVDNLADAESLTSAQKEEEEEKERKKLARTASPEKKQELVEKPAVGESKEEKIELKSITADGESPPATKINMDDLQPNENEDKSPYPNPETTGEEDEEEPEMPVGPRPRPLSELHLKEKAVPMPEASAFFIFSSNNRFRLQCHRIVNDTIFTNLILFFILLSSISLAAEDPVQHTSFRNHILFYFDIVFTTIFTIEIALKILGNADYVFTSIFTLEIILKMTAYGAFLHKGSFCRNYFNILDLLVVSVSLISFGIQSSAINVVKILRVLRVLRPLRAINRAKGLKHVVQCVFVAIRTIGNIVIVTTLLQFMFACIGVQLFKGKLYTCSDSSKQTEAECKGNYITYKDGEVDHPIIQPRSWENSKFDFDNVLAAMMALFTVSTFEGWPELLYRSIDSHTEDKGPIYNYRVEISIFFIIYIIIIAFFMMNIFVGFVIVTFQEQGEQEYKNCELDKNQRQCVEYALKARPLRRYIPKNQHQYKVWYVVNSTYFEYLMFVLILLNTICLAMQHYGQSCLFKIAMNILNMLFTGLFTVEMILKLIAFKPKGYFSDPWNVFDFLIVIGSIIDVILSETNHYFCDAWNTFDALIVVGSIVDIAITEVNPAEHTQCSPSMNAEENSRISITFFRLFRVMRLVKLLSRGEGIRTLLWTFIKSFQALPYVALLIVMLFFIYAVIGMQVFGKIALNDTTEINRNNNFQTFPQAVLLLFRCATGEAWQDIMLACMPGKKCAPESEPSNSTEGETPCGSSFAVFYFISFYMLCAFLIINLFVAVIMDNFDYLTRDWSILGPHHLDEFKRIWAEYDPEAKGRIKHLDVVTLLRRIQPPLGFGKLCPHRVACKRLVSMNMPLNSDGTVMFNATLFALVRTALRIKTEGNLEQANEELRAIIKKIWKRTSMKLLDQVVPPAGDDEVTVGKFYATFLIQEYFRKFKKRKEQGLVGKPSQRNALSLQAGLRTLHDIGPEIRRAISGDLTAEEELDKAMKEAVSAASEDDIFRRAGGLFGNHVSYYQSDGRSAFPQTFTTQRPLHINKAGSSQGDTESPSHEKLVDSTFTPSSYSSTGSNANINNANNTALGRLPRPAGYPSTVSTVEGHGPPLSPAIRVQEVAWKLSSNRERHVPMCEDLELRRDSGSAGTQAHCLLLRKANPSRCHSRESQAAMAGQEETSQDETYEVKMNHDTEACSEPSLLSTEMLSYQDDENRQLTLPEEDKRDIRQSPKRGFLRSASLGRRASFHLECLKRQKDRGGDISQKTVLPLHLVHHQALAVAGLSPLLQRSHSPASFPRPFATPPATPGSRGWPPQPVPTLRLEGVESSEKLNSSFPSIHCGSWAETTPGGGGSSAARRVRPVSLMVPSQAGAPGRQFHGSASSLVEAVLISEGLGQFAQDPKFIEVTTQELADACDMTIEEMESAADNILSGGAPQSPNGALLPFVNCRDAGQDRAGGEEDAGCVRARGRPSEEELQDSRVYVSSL

[25] = biological target: Voltage-dependent T-type calcium channel subunit alpha-1H (Homo sapiens, UniProt O95180); experiment: Inhibition of […] channel Cav3.2 (unknown origin); procedure, shortened: as §3

Compound | solubility [1] [µM] | MIC90 (Pseudomonas aeruginosa [2]) [µg/mL] | MIC90 (Escherichia coli [3]) [µg/mL] | MIC90 (Staphylococcus aureus) [µg/mL] | fraction unbound [4] | IC50 [5] [nM] | logD [6] | IC50 [7] [nM] | further results
COc1ccc2ncc(=O)n(CC(N)C3(F)CCC(NCc4ccc5c(n4)NC(=O)CO5)CC3)c2c1 (racemic) | > 333 | 8 (≈ 16.1 µM) | 2 (≈ 4.03 µM) | 0.5 (≈ 1.01 µM) | 0.68 | 5 | 0.25 | > 33000 | 
COc1ccc2ccc(=O)n(C[C@H](N)[C@H]3CC[C@H](NCc4ncc5c(n4)NC(=O)CO5)CC3)c2c1 | > 333 | 2 (≈ 4.18 µM) | 0.5 (≈ 1.04 µM) | 8 (≈ 16.7 µM) | 0.71 | 5 | -0.54 | > 100000 | 
COc1ccc2ncc(=O)n(C[C@H](N)[C@H]3CC[C@H](NCc4ncc5c(n4)NC(=O)CO5)CC3)c2c1 | > 333 | 0.5 (≈ 1.04 µM) | 0.2 (≈ 0.417 µM) | 1 (≈ 2.09 µM) | 0.6 | 2 | -0.48 | > 333000 | 
Cc1cc(=O)n(C[C@H](N)[C@H]2CC[C@H](NCc3ccc4c(n3)NC(=O)CO4)CC2)c2cc(F)ccc12 | > 333 | 0.5 (≈ 1.04 µM) | 0.5 (≈ 1.04 µM) | 1 (≈ 2.09 µM) | 0.64 | 3 | -0.05 |  | 
COc1cnc2ccc(=O)n(C[C@H](N)[C@H]3CC[C@H](NCc4ccc5c(n4)NC(=O)CO5)CC3)c2c1 | > 333 | 1 (≈ 2.09 µM) | 0.5 (≈ 1.04 µM) | 8 (≈ 16.7 µM) | 0.78 | 2 | -0.86 | > 333000 | MIC90 (Pseudomonas aeruginosa [8]): 4 µg/mL (≈ 8.36 µM); MIC90 (Escherichia coli [9]): 0.5 µg/mL (≈ 1.04 µM); MIC90 (Klebsiella pneumoniae): 8 µg/mL (≈ 16.7 µM); clearance [10]: 47 mL/min/kg; Vd [11]: 13 L/kg; half-life [12]: 9 h; AUC [13]: 3900 ng·h/mL; clearance [14]: 14 mL/min/kg; Vd [15]: 2.7 L/kg; half-life [16]: 8 h; AUC [17]: 3800 ng·h/mL; inhibition [18]: 52%; inhibition [19]: 32%; inhibition [20]: 32%; IC50 [21]: > 333000 nM; IC50 [22]: > 333000 nM; IC50 [23]: > 333000 nM; IC50 [24]: > 333000 nM; IC50 [25]: > 333000 nM
COc1cc2c(cc1F)ncc(=O)n2C[C@H](N)[C@H]1CC[C@H](NCc2ncc3c(n2)NC(=O)CO3)CC1 | > 333 | 2 (≈ 4.02 µM) | 2 (≈ 4.02 µM) | 4 (≈ 8.04 µM) | 0.56 | 4 | -0.42 | > 333000 | 
C[C@H]1COc2c(N3CCN(C)CC3)c(F)cc3c(=O)c(C(=O)O)cn1c23.C[C@H]1COc2c(N3CCN(C)CC3)c(F)cc3c(=O)c(C(=O)O)cn1c23.O [LEVOFLOXACIN] |  |  |  |  |  |  |  |  | MIC90 (Pseudomonas aeruginosa [8]): 16 µg/mL; MIC90 (Escherichia coli [9]): 16 µg/mL; MIC90 (Klebsiella pneumoniae): 64 µg/mL
N[C@@H](Cn1c(=O)ccc2ncc(F)cc21)[C@H]1CC[C@H](NCc2ccc3c(n2)NC(=O)CO3)CC1 | > 333 | 2 (≈ 4.29 µM) | 1 (≈ 2.14 µM) | 16 (≈ 34.3 µM) |  | 34 | -1.02 | > 100000 | 
N[C@@H](Cn1c(=O)cnc2ccc(F)cc21)[C@H]1CC[C@H](NCc2ccc3c(n2)NC(=O)CO3)CC1 | > 333 | 0.25 (≈ 0.536 µM) | < 0.06 | 1 (≈ 2.14 µM) | 0.7 | 28 | -0.41 | 174000 | 
COc1ccc2ncc(=O)n(CC[C@]3(N)CC[C@H](NCc4ccc5c(n4)NC(=O)CO5)CC3)c2c1 | > 333 | 8 (≈ 16.7 µM) | 1 (≈ 2.09 µM) | 2 (≈ 4.18 µM) |  | 2 |  |  | 
COc1cnc2ccc(=O)n(C[C@@H](N)[C@H]3CC[C@H](NCc4ccc5c(n4)NC(=O)CO5)CC3)c2c1 | > 333 | 16 (≈ 33.4 µM) | 8 (≈ 16.7 µM) | 128 (≈ 267 µM) | > 0.7 | 33 | -0.84 | > 100000 | 
CNC(Cn1c(=O)cnc2cc(F)c(OC)cc21)[C@H]1CC[C@H](NCc2ncc3c(n2)NC(=O)CO3)CC1 (mixture of isomers) | > 333 | > 64 | 16 (≈ 31.3 µM) | 64 (≈ 125 µM) |  | 39 |  |  | 
COc1ccc2ncc(=O)n(C[C@H](N)[C@H]3CC[C@H](NCc4ccc5c(n4)NC(=O)CO5)CC3)c2c1 | > 333 | 0.5 (≈ 1.04 µM) | 0.5 (≈ 1.04 µM) | 1 (≈ 2.09 µM) | 0.7 | 1 | -0.36 | > 333000 | 
Cc1cc(=O)n(C[C@H](N)[C@H]2CC[C@H](NCc3ncc4c(n3)NC(=O)CO4)CC2)c2cc(F)ccc12 | > 333 | 2 (≈ 4.16 µM) | 0.5 (≈ 1.04 µM) | 4 (≈ 8.32 µM) | 0.66 | 2 | 0.06 | > 333000 | 
